Laboratory results published in ChEMBL document CHEMBL5143669, “Stapled peptides as scaffolds for developing radiotracers for intracellular targets: Preliminary evaluation of a radioiodinated MDM2-binding stapled peptide in the SJSA-1 osteosarcoma model” (Bioorg Med Chem Lett, 2022).

Columns and labels:
[1] = Biodistribution in Stomach of athymic mouse xenografted with human SJSA-1 cells at 166.5 kBq, iv after 2 hrs by automated gamma counting method; format: ADME, organism-based; conditions: in vivo
Method in brief: (§1)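 Athymic mice bearing flank SJSA-1 xenografts received 125I-SIB-labeled peptide (166.5 kBq, 100 μL) by tail vein; groups of five per time point. Tumor, blood and organs were taken at 0.5–24 h and counted by gamma counter; values expressed as %ID/g.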

[2] = Biodistribution in Urinary bladder of athymic mouse xenografted with human SJSA-1 cells at 166.5 kBq, iv after 30 mins by automated gamma counting method; format: ADME, organism-based; conditions: in vivo, 0.5 h; method in brief: as §1
[3] = Biodistribution in Stomach of athymic mouse xenografted with human SJSA-1 cells at 166.5 kBq, iv after 30 mins by automated gamma counting method; format: ADME, organism-based; conditions: in vivo, 0.5 h; method in brief: as §1
[4] = Biodistribution in Lung of athymic mouse xenografted with human SJSA-1 cells at 166.5 kBq, iv after 24 hrs by automated gamma counting method; format: ADME, organism-based; conditions: in vivo
Method in brief: (§2)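 125I-labeled peptide (166.5 kBq in 100 μL) was injected via tail vein into athymic mice bearing flank SJSA-1 xenografts, n = 5 per time point. Tumors, blood and major organs were gamma-counted at 0.5, 2, 6 and 24 h post-injection. Values are %ID/g.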

[5] = Biodistribution in Bone of athymic mouse xenografted with human SJSA-1 cells at 166.5 kBq, iv after 2 hrs by automated gamma counting method; format: ADME, organism-based, Bone element; conditions: in vivo; method in brief: as §2
[6] = Drug uptake in MDM2-amplified human SJSA-1 cells expressing wild type p53 assessed as initially bound radioactivity incubated for 1.5 hrs subsequently re-incubating the cells with fresh medium for up to 2 hrs; format: ADME, cell-based; conditions: sjsa-1, 1.5 h
Method in brief: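 SJSA-1 cells were loaded with 125I-labeled peptide for 1 h, then reincubated in fresh medium for 0.5–2 h. Cell-retained activity and cumulative release into the supernatant were expressed as percentage of initially bound activity.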

[7] = Biodistribution in Tumor of athymic mouse xenografted with human SJSA-1 cells at 166.5 kBq, iv after 24 hrs by automated gamma counting method; format: ADME, organism-based, Neoplasm; conditions: in vivo; method in brief: as §1
[8] = Biodistribution in Large intestine of athymic mouse xenografted with human SJSA-1 cells at 166.5 kBq, iv after 30 mins by automated gamma counting method; format: ADME, organism-based; conditions: in vivo, 0.5 h; method in brief: as §2
[9] = Biodistribution in Muscle of athymic mouse xenografted with human SJSA-1 cells at 166.5 kBq, iv after 24 hrs by automated gamma counting method; format: ADME, organism-based, Muscle tissue; conditions: in vivo; method in brief: as §2
[10] = Biodistribution in Tumor of athymic mouse xenografted with human SJSA-1 cells at 166.5 kBq, iv after 2 hrs by automated gamma counting method; format: ADME, organism-based, Neoplasm; conditions: in vivo; method in brief: as §1

CC(=O)NC(CCCCNC(=O)c1cccc([125I])c1)C(=O)NCCCCCC(=O)N[C@H](C(=O)N[C@@H](CO)C(=O)N[C@@H](Cc1ccccc1)C(=O)N[C@@]1(C)CCCCCC/C=C/CCC[C@@](C)(C(=O)N[C@@H](CCC(=O)O)C(=O)N[C@@H](CC(N)=O)C(=O)N[C@@H](Cc2ccccc2)C(N)=O)NC(=O)[C@H](CC(C)C)NC(=O)[C@H](CC(C)C)NC(=O)[C@H](C)NC(=O)[C@H](Cc2c[nH]c3ccccc23)NC(=O)[C@H](Cc2ccc(O)cc2)NC(=O)[C@H](CCC(=O)O)NC1=O)[C@@H](C)O (stereo not given in full)
Drug uptake [1]: 0.53 % ID/g
Drug uptake [2]: 0.61 % ID/g
Drug uptake [3]: 0.34 % ID/g
Drug uptake [4]: 0.33 % ID/g
Drug uptake [5]: 0.33 % ID/g
Drug uptake [6]: 66.4%
Drug uptake [7]: 0.36 % ID/g
Drug uptake [8]: 0.06 % ID/g
Drug uptake [9]: 0.16 % ID/g
Drug uptake [10]: 2.19 % ID/g
